Assay results reported in ChEMBL document CHEMBL1123654, “Synthesis of N-(3,6-dihydro-1(2H)-pyridinyl)benzamides with hyperglycemic-hypoglycemic activity” (J Med Chem, 1987).

Experiments:
Rattus norvegicus [1] = assay: Hyperglycemic activity and change in blood glucose concentration was reported 4 hours after administration (100 mg/Kg perorally); format: functional
Procedure, shortened: (§1)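 Overnight-fasted rats dosed orally at 100 mg/kg as a suspension in 1% tragacanth in distilled water. Tail capillary blood sampled at 0, 2 and 4 h after dosing. Serum glucose measured by spectrophotometry of enzymatically produced NADH2. Change is expressed relative to time zero as mean ± SEM of four animals; plus means a rise, minus a fall; p<0.05 marks significance.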

Rattus norvegicus [2] = assay: Hyperglycemic activity and change in blood glucose concentration was reported 2 hours after administration of 100 mg/Kg perorally.; format: functional; procedure, shortened: as §1
[3] = Partition coefficient (logP); format: physicochemical; conditions: octanol/water
Procedure, shortened: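 Partition coefficient calculated as P = C(octanol)/C(H2O), using the method of Fujita et al.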

Rattus norvegicus [4] = assay: Hyperglycemic activity and change in blood glucose concentration was reported 2 hours after administration of 100 mg/Kg perorally; format: functional; procedure, shortened: as §1
Rattus norvegicus [5] = assay: Hyperglycemic activity and change in blood glucose concentration was reported 4 hours after administration of 100 mg/Kg perorally; format: functional; procedure, shortened: as §1

Row | SMILES | logP [3] | Change (Rattus norvegicus [1]) | Change (Rattus norvegicus [2]) | Change (Rattus norvegicus [4]) | Change (Rattus norvegicus [5])
1 | COCCCC1=CCCN(NC(=O)c2ccccc2)C1 | 0.908 | -11% | -10% | – | –
2 | CC(=O)OCCCC1=CCN(NC(=O)c2ccccc2)CC1 | 1.52 | 3% | 2% | – | –
3 | CC(=O)OCCCC1=CCCN(NC(=O)c2ccccc2)C1 | 1.49 | 7% | -8% | – | –
4 | O=C(NN1CC=C(CO)CC1)c1ccccc1 | 0.643 | -14% | -10% | – | –
5 | CC(=O)C1=CCCN(NC(=O)c2ccccc2)C1 | -0.0969 | -17% | -5% | – | –
6 | CC(=O)C1=CCN(NC(=O)c2ccccc2)CC1 | 0.38 | -19% | -12% | – | –
7 | O=C(NN1CC=C(CCCO)CC1)c1ccccc1 | 1.22 | -6% | 4% | – | –
8 | O=C(O)CCC1=CCN(NC(=O)c2ccccc2)CC1 | 1 | 7% | -4% | – | –
9 | O=C(O)CCC1=CCCN(NC(=O)c2ccccc2)C1 | 1.18 | -4% | -14% | – | –
10 | COCCCC1=CCN(NC(=O)c2ccccc2)CC1 | 1.49 | -9% | 1% | – | –
11 | COC(=O)CCC1=CCN(NC(=O)c2ccccc2)CC1 | 0.949 | -9% | -9% | – | –
12 | CCCNC(=O)NS(=O)(=O)c1ccc(Cl)cc1 [CHLORPROPAMIDE] | – | -38% | – | -42% | –
13 | COC(=O)CCC1=CCCN(NC(=O)c2ccccc2)C1 | 0.74 | 6% | -2% | – | –
14 | C=C1C=CCN(NC(=O)c2ccccc2)C1 | 1.37 | 4% | – | 5% | –
15 | CC1CC=CCN1NC(=O)c1ccccc1 (stereo unspecified) | 0.699 | 16% | 12% | – | –
16 | O=C(NN1CC=CCC1)c1ccccc1 | – | 50% | 78% | – | –
17 | O=C(NN1CCC=C(CCCO)C1)c1ccccc1 | 1.12 | -6% | -2% | – | –
18 | O=C(NN1CCC=CC1=O)c1ccccc1 | 1.17 | 4% | 1% | – | –

Now from value to molecule, other results behind:

Row | logP [3] | SMILES | Change (Rattus norvegicus [1]) | Change (Rattus norvegicus [2]) | Change (Rattus norvegicus [4]) | Change (Rattus norvegicus [5])
19 | 1.2 | CC1=CCN(NC(=O)c2ccccc2)CC1 | 43% | 48% | – | –
20 | 1.37 | CC1=CCCN(NC(=O)c2ccccc2)C1 | 116% | 124% | – | –
21 | 1.35 | CC1=C(C)CN(NC(=O)c2ccccc2)CC1 | 20% | 27% | – | –
22 | 1.62 | COC1=CCCN(NC(=O)c2ccccc2)C1 | -9% | – | -7% | –
23 | 0.447 | CC(O)C1=CCCN(NC(=O)c2ccccc2)C1 (stereo unspecified) | -16% | -8% | – | –
24 | 1.16 | COC1=CCN(NC(=O)c2ccccc2)CC1 | – | – | 5% | 7%
25 | 0.0414 | CC(O)C1=CCN(NC(=O)c2ccccc2)CC1 (stereo unspecified) | -5% | -10% | – | –
26 | 1.27 | O=C(NN1CCC=C(F)C1)c1ccccc1 | 42% | 64% | – | –
